Laboratory results as given in ChEMBL document CHEMBL3525995, “CYP3A-mediated generation of aldehyde and hydrazine in atazanavir metabolism” (Drug Metab Dispos, 2011).

Columns and labels:
[1] = Drug level in wild type mouse feces treated with 50 mg/kg, po atazanavir by LC-MS/MS analysis; type: ADME, organism-based; parameters: dose 50 mg/kg, dosed compound name Azazanavir, route oral; conditions: in vivo
How it was run: (§1)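 Wild-type mice (n = 4) got a single oral 50 mg/kg dose and were housed individually in metabolic cages for 18 h, with urine and feces collected. Urine was diluted 1:4 in 50% acetonitrile and centrifuged. Feces were homogenized in water (1 mg/10 μl), mixed 1:1 with acetonitrile and centrifuged twice. Supernatants were analyzed by UPLC-TOFMS, with accurate mass (<10 ppm error) and MS/MS for identification.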

[2] = test system: Liver microsome; assay: Drug metabolism in human liver microsomes treated with 50 uM atazanavir by LC-MS/MS analysis; type: ADME
How it was run: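 Human liver microsomes (0.5 g protein/l) were incubated in PBS pH 7.4 with 50 μM substrate, in duplicate. After 5 min preincubation at 37°C, 1.0 mM NADPH (final) was added and the reaction ran 30 min with shaking; incubations without NADPH served as controls. Reactions were quenched with equal-volume acetonitrile, centrifuged and analyzed by UPLC-TOFMS.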

[3] = Drug level in wild type mouse urine treated with 50 mg/kg, po atazanavir by LC-MS/MS analysis; type: ADME, organism-based; parameters: dose 50 mg/kg, dosed compound name Azazanavir, route oral; conditions: in vivo; how it was run: as §1
[4] = Drug excretion in wildtype mouse urine assessed as ((S)-1-{(1S,2S)-1-Benzyl-2-hydroxy-3-[N'-((S)-2-methoxycarbonylamino-3,3-dimethyl-butyryl)-hydrazino propylcarbamoyl}-2,2-dimethyl-propyl)-carbamic acid methyl ester formation at 50 mg/kg, po by LC-MS/MS analysis; type: ADME, organism-based; parameters: dose 50 mg/kg, dosed compound name Azazanavir, route oral; conditions: in vivo; how it was run: as §1
[5] = Drug excretion in wildtype mouse feces assessed as ((S)-1-{(1S,2S)-1-Benzyl-2-hydroxy-3-[N'-((S)-2-methoxycarbonylamino-3,3-dimethyl-butyryl)-hydrazino propylcarbamoyl}-2,2-dimethyl-propyl)-carbamic acid methyl ester formation at 50 mg/kg, po by LC-MS/MS analysis; type: ADME, organism-based; parameters: dose 50 mg/kg, dosed compound name Azazanavir, route oral; conditions: in vivo; how it was run: as §1
[6] = (§2) Drug excretion in wildtype mouse urine assessed as {(S)-3-Hydroxy-1-[N'-[(2S,3S)-2-hydroxy-3-((S)-4-hydroxy-2-methoxycarbonylamino-3,3-dimethyl-butyrylamino)-4-phenyl-butyl]-N'-(4-pyridin-2-yl-benzyl)-hydrazinocarbonyl]-2,2-dimethyl-propyl}-carbamic acid methyl ester formation at 50 mg/kg, po by LC-MS/MS analysis; type: ADME, organism-based; parameters: dose 50 mg/kg, dosed compound name Azazanavir, route oral; conditions: in vivo; how it was run: as §1
[7] = Drug excretion in wild type mouse feces assessed as methyl (S)-1-((2S,3S)-4-(2-((S)-2-amino-3,3-dimethylbutanoyl)-1-(4-(pyridin-2-yl)benzyl)hydrazinyl)-3-hydroxy-1-phenylbutan-2-ylamino)-3,3-dimethyl-1-oxobutan-2-ylcarbamate formation at 50 mg/kg, po by LC-MS/MS analysis; type: ADME, organism-based; parameters: dose 50 mg/kg, dosed compound name Azazanavir, route oral; conditions: in vivo; how it was run: as §1
[8] = Drug excretion in wildtype mouse feces assessed as ((S)-1-{(1S,2S)-1-Benzyl-2-hydroxy-3-[N'-((S)-2-methoxycarbonylamino-3,3-dimethyl-butyryl)-N-(4-pyridin-2-yl-benzyl)-hydrazino]-propylcarbamoyl}-3-hydroxy-2,2-dimethyl-propyl)-carbamic acid methyl ester formation at 50 mg/kg, po by LC-MS/MS analysis; type: ADME, organism-based; parameters: dose 50 mg/kg, dosed compound name Azazanavir, route oral; conditions: in vivo; how it was run: as §1
[9] = Drug excretion in wild type mouse urine assessed as methyl (S)-1-((2S,3S)-4-(2-((S)-2-amino-3,3-dimethylbutanoyl)-1-(4-(pyridin-2-yl)benzyl)hydrazinyl)-3-hydroxy-1-phenylbutan-2-ylamino)-3,3-dimethyl-1-oxobutan-2-ylcarbamate formation at 50 mg/kg, po by LC-MS/MS analysis; type: ADME, organism-based; parameters: dose 50 mg/kg, dosed compound name Azazanavir, route oral; conditions: in vivo; how it was run: as §1
[10] = test system: Liver microsome; assay: Drug metabolism in human liver microsomes assessed as methyl (S)-1-(2-((2S,3S)-3-((S)-2-amino-3,3-dimethylbutanamido)-2-hydroxy-4-phenylbutyl)-2-(4-(pyridin-2-yl)benzyl)hydrazinyl)-3,3-dimethyl-1-oxobutan-2-ylcarbamate formation at 50 uM by LC-MS/MS analysis; conditions: in vitro
[11] = as §2, with “feces” for “urine”; type: ADME, organism-based; parameters: dose 50 mg/kg, dosed compound name Azazanavir, route oral; conditions: in vivo; how it was run: as §1
[12] = test system: Liver microsome; assay: Drug metabolism in human liver microsomes assessed as (S)-methyl 3,3-dimethyl-1-oxo-1-(2-(4-(pyridin-2-yl)benzyl)hydrazinyl)butan-2-ylcarbamate formation at 50 uM by LC-MS/MS analysis; conditions: in vitro
[13] = molecular target: T1, Cytochrome P450 3A4 (Homo sapiens, UniProt P08684); assay: Drug level assessed as human CYP3A4-mediated (S)-methyl 3,3-dimethyl-1-oxo-1-(2-(4-(pyridin-2-yl)benzyl)hydrazinyl)butan-2-ylcarbamate formation treated with 50 uM atazanavir by UPLC-TOFMS system; type: ADME; conditions: recombinant enzyme
T1 sequence (P08684 whole entry): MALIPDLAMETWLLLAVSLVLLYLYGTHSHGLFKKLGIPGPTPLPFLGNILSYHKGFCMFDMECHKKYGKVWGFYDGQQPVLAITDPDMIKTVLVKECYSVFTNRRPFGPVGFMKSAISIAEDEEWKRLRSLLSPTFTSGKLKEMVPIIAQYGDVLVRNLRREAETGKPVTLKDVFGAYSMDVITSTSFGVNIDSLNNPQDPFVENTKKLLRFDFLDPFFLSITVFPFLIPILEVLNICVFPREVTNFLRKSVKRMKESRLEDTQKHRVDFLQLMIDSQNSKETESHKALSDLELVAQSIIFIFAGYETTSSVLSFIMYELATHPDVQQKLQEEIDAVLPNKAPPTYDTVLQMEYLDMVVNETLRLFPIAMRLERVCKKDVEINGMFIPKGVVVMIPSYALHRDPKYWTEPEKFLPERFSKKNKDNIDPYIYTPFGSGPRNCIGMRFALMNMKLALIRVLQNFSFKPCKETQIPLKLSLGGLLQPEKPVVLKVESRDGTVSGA
How it was run: (§3)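 Each cDNA-expressed human P450 (CYP1A2, 2A6, 2B6, 2C8, 2C9, 2C19, 2D6, 2E1, 3A4; 2 pmol), plus a control, was incubated in PBS pH 7.4 with 50 μM substrate. After 5 min preincubation at 37°C, 1.0 mM NADPH (final) was added and the reaction ran 30 min with shaking. Ketoconazole (10 μM) was co-incubated as a CYP3A inhibitor, and NADPH-free incubations served as controls. Reactions were quenched with acetonitrile, centrifuged and analyzed by UPLC-TOFMS.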

[14] = Drug excretion in wild type mouse urine assessed as (S)-methyl 3,3-dimethyl-1-oxo-1-(2-(4-(pyridin-2-yl)benzyl)hydrazinyl)butan-2-ylcarbamate formation at 50 mg/kg, po by LC-MS/MS analysis; type: ADME, organism-based; parameters: dose 50 mg/kg, dosed compound name Azazanavir, route oral; conditions: in vivo; how it was run: as §1
[15] = test system: Liver microsome; assay: Drug metabolism in human liver microsomes assessed as ((S)-1-{(1S,2S)-1-Benzyl-2-hydroxy-3-[N'-((S)-2-methoxycarbonylamino-3,3-dimethyl-butyryl)-hydrazino]-propylcarbamoyl}-2,2-dimethyl-propyl)-carbamic acid methyl ester formation at 50 uM by LC-MS/MS analysis; conditions: in vitro
[16] = Drug excretion in wildtype mouse urine assessed as ((S)-1-{(1S,2S)-1-Benzyl-2-hydroxy-3-[N'-((S)-2-methoxycarbonylamino-3,3-dimethyl-butyryl)-N-(4-pyridin-2-yl-benzyl)-hydrazino]-propylcarbamoyl}-3-hydroxy-2,2-dimethyl-propyl)-carbamic acid methyl ester formation at 50 mg/kg, po by LC-MS/MS analysis; type: ADME, organism-based; parameters: dose 50 mg/kg, dosed compound name Azazanavir, route oral; conditions: in vivo; how it was run: as §1
[17] = Drug excretion in wildtype mouse urine assessed as ((S)-1-{(1S,2S)-1-Benzyl-2-hydroxy-3-[N'-((S)-2-methoxycarbonylamino-3,3-dimethyl-butyryl)-N-(4-pyridin-2-yl-benzyl)-hydrazino]-propylcarbamoyl}-3-hydroxy-2-hydroxymethyl-2-methyl-propyl)-carbamic acid methyl ester formation at 50 mg/kg, po by LC-MS/MS analysis; type: ADME, organism-based; parameters: dose 50 mg/kg, dosed compound name Azazanavir, route oral; conditions: in vivo; how it was run: as §1
[18] = Drug excretion in wild type mouse urine assessed as methyl (S)-1-(2-((2S,3S)-3-((S)-2-amino-3,3-dimethylbutanamido)-2-hydroxy-4-phenylbutyl)-2-(4-(pyridin-2-yl)benzyl)hydrazinyl)-3,3-dimethyl-1-oxobutan-2-ylcarbamate formation at 50 mg/kg, po by LC-MS/MS analysis; type: ADME, organism-based; parameters: dose 50 mg/kg, dosed compound name Azazanavir, route oral; conditions: in vivo; how it was run: as §1
[19] = test system: Liver microsome; assay: Drug metabolism in human liver microsomes assessed as methyl (S)-1-((2S,3S)-4-(2-((S)-2-amino-3,3-dimethylbutanoyl)-1-(4-(pyridin-2-yl)benzyl)hydrazinyl)-3-hydroxy-1-phenylbutan-2-ylamino)-3,3-dimethyl-1-oxobutan-2-ylcarbamate formation by LC-MS/MS analysis
[20] = test system: Liver microsome; assay: Drug metabolism in human liver microsomes assessed as ((S)-1-{(1S,2S)-1-Benzyl-2-hydroxy-3-[N'-((S)-2-methoxycarbonylamino-3,3-dimethyl-butyryl)-N-(4-pyridin-2-yl-benzyl)-hydrazino]-propylcarbamoyl}-3-hydroxy-2,2-dimethyl-propyl)-carbamic acid methyl ester formation at 50 uM by LC-MS/MS analysis; conditions: in vitro
[21] = test system: Liver microsome; assay: Drug metabolism in human liver microsomes assessed as ((S)-1-{(1S,2S)-1-Benzyl-2-hydroxy-3-[N'-((S)-2-methoxycarbonylamino-3,3-dimethyl-butyryl)-N-(4-pyridin-2-yl-benzyl)-hydrazino]-propylcarbamoyl}-3-hydroxy-2-hydroxymethyl-2-methyl-propyl)-carbamic acid methyl ester formation at 50 uM by LC-MS/MS analysis; conditions: in vitro
[22] = Drug excretion in wildtype mouse feces assessed as ((S)-1-{(1S,2S)-1-Benzyl-2-hydroxy-3-[N'-((S)-2-methoxycarbonylamino-3,3-dimethyl-butyryl)-N-(4-pyridin-2-yl-benzyl)-hydrazino]-propylcarbamoyl}-3-hydroxy-2-hydroxymethyl-2-methyl-propyl)-carbamic acid methyl ester formation at 50 mg/kg, po by LC-MS/MS analysis; type: ADME, organism-based; parameters: dose 50 mg/kg, dosed compound name Azazanavir, route oral; conditions: in vivo; how it was run: as §1
[23] = Drug excretion in wild type mouse feces assessed as methyl (S)-1-(2-((2S,3S)-3-((S)-2-amino-3,3-dimethylbutanamido)-2-hydroxy-4-phenylbutyl)-2-(4-(pyridin-2-yl)benzyl)hydrazinyl)-3,3-dimethyl-1-oxobutan-2-ylcarbamate formation at 50 mg/kg, po by LC-MS/MS analysis; type: ADME, organism-based; parameters: dose 50 mg/kg, dosed compound name Azazanavir, route oral; conditions: in vivo; how it was run: as §1
[24] = Drug excretion in wild type mouse assessed as (S)-methyl 3,3-dimethyl-1-oxo-1-(2-(4-(pyridin-2-yl)benzyl)hydrazinyl)butan-2-ylcarbamate formation at 50 mg/kg, po by LC-MS/MS analysis; type: ADME, organism-based; parameters: dose 50 mg/kg, dosed compound name Azazanavir, route oral; conditions: in vivo; how it was run: as §1
[25] = molecular target: Cytochrome P450 2D6 (Homo sapiens, UniProt P10635); assay: Drug level assessed as human CYP2D6-mediated compound formation treated with atazanavir at 50 uM by UPLC-TOFMS system; type: ADME; conditions: recombinant enzyme; how it was run: as §3
Sequence of Cytochrome P450 2D6 (P10635 whole entry): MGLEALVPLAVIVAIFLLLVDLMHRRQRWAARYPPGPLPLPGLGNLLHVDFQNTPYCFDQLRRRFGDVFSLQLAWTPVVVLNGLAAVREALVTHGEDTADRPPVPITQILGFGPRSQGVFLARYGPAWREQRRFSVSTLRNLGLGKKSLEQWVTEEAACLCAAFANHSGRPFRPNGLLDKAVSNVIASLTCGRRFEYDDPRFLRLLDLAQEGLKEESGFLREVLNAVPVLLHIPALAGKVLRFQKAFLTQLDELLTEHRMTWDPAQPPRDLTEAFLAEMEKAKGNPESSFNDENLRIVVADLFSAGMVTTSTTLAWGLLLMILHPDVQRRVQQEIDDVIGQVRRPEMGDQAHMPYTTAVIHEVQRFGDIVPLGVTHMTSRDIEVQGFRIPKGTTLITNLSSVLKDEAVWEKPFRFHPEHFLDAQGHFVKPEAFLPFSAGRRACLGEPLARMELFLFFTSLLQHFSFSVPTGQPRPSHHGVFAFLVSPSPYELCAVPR

[26] = molecular target: T1, Cytochrome P450 3A4; assay: Drug metabolism assessed as human CYP3A4-mediated formation at 50 uM by UPLC-TOFMS system; type: ADME; conditions: recombinant enzyme; how it was run: as §3

Measured: Compound recovery

COC(=O)N[C@H](C(=O)N[C@@H](Cc1ccccc1)[C@@H](O)CN(Cc1ccc(-c2ccccn2)cc1)NC(=O)[C@@H](N)C(C)(C)C)C(C)(C)C
metabolite_detected: [1] | [2] | [3]

COC(=O)N[C@H](C(=O)N[C@@H](Cc1ccccc1)[C@@H](O)CN(Cc1ccc(-c2ccccn2)cc1)NC(=O)[C@@H](NC(=O)OC)C(C)(C)C)C(C)(C)C [ATAZANAVIR]
metabolite_detected: [4] | [5] | [6] | [7] | [8] | [9] | [10] | [11] | [12] | [13] | [14] | [15] | [16] | [17] | [18] | [19] | [20] | [21] | [22] | [23] | [24]

COC(=O)N[C@H](C(=O)NN(Cc1ccc(-c2ccccn2)cc1)C[C@H](O)[C@H](Cc1ccccc1)NC(=O)[C@@H](NC(=O)OC)C(C)(C)CO)C(C)(C)C
metabolite_detected: [1] | [2] | [3]

COC(=O)N[C@H](C(=O)N[C@@H](Cc1ccccc1)[C@@H](O)CN(Cc1ccc(-c2ccccn2)cc1)NC(=O)[C@@H](NC(=O)OC)C(C)(C)CO)C(C)(C)CO
metabolite_detected: [1] | [3]

COC(=O)N[C@H](C(=O)NNCc1ccc(-c2ccccn2)cc1)C(C)(C)C
metabolite_detected: [1] | [2] | [3]

COC(=O)N[C@H](C(=O)NN(Cc1ccc(-c2ccccn2)cc1)C[C@H](O)[C@H](Cc1ccccc1)NC(=O)[C@@H](N)C(C)(C)C)C(C)(C)C
metabolite_detected: [1] | [2] | [3]

COC(=O)N[C@H](C(=O)N[C@@H](Cc1ccccc1)[C@@H](O)CNN)C(C)(C)C
metabolite_detected: [1] | [2] | [3]

COC(=O)N[C@H](C(=O)NNC[C@H](O)[C@H](Cc1ccccc1)NC(=O)[C@@H](NC(=O)OC)C(C)(C)C)C(C)(C)C
metabolite_detected: [25] | [1] | [26] | [2] | [3]

COC(=O)N[C@H](C(=O)NN(Cc1ccc(-c2ccccn2)cc1)C[C@H](O)[C@H](Cc1ccccc1)NC(=O)[C@@H](NC(=O)OC)C(C)(CO)CO)C(C)(C)C
metabolite_detected: [1] | [2] | [3]

COC(=O)N[C@H](C(=O)N[C@@H](Cc1ccccc1)[C@@H](O)C=O)C(C)(C)C
metabolite_detected: [1]
